High-throughput results (PubChem)
MEKK2 mut-MEK5 – signal of MEK5 binding to mutant human MEKK2 PB1 domain | bead flow cytometry, Alexa488-MEK5 binding to MEKK2 mutant | percent response, % at 10 µM | hit rate 0.35% among 290,000 | AID 1530; in the data active means percent response above about 24%, passing the limit was not always enough
MEKK3 PB1 HTS – MEKK3-MEK5 PB1 interaction, increase or decrease. hit rate 1.4% among 290,000. bead-based flow cytometry, Alexa488-MEK5 binding to MEKK3; actives lie on both sides; 0 = blocked by unlabeled MEK5, 100 = vehicle. Q99759. binding response (% of control), % at 10 µM;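 active means binding response more than 3 SD above or below the average of its plate-row segment, actives on both sides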;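 further: Alexa488 bead fluorescence after subtracting the streptavidin-only scavenger bead signal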
Target sequence (Q99759 whole entry, looked up): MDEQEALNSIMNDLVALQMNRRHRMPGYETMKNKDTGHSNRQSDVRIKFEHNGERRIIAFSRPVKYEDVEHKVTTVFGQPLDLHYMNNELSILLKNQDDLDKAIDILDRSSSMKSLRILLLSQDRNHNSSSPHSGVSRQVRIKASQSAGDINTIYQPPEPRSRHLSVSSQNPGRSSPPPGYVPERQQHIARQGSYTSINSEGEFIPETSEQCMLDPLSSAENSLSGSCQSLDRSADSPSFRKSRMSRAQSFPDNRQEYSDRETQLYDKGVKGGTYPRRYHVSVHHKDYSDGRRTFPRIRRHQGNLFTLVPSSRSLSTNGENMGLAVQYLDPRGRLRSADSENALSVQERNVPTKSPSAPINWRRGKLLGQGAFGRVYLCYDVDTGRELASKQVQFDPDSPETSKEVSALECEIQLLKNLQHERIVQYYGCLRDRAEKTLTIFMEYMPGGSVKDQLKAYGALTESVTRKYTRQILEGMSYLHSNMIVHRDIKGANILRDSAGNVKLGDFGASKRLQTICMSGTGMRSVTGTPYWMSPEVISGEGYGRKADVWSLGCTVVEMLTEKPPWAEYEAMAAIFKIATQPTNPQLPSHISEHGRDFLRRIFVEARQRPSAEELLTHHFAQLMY
Apaf1 inhib – inhibitors of human Apaf-1 apoptosome. O14727. reconstituted apoptosome caspase-3 activity, DEVD-Rh110 fluorescence. inhibition, % at 20 µM. hit rate 0.71% among 330,000; active means inhibition of at least 40% at 20 µM;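 further: plate controls were DMSO wells for no effect and DEVD-CHO caspase inhibitor wells for full effect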
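Material: cell-free apoptosome with Apaf-1, procaspase-3 and caspase-9; Buffer or medium: Hepes pH 7.5 with detergent and BSA; Reagent: cytochrome c trigger plus (Z-DEVD)2-Rh110 caspase-3 substrate; Times: compound with Apaf-1, dATP, procaspase-3 30 min, then 50 min reaction, room temperature; Technique: Rh110 fluorescence intensity.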
UBC13 polyUb – blocks human UBC13 polyubiquitin chain formation; TR-FRET; inhibition, % at 20 µM; hit rate 0.47% among 330,000; in the data active means inhibition above about 45%, passing the limit was not always enough
MEKK2wt PB1 HTS – raises or lowers MEK5 binding to wildtype human MEKK2 PB1 domain; bead flow cytometry, Alexa488-MEK5 binding to MEKK2 WT; actives lie on both sides; binding response (% of control), % at 10 µM; hit rate 1.1% among 290,000; AID 1531; in the data active means binding response below about 67% or above about 130%
MEKK2wt confirm – raises or lowers MEK5 binding to wildtype human MEKK2, retest; shares compounds with MEKK3 PB1 HTS; bead flow cytometry, Alexa488-MEK5 binding to MEKK2 WT; actives lie on both sides; binding response (% of control), % at 10 µM; hit rate 2.4% among 5,900; AID 1892; in the data active means binding response below about 16% or above about 210%; inactive means in between
MEKK2mut-MEK5 – signal of MEK5 binding to mutant human MEKK2, retest; shares compounds with MEKK3 PB1 HTS; hit rate 2% among 5,900; AID 1893; bead flow cytometry, Alexa488-MEK5 binding to MEKK2 mutant; percent response, % at 10 µM; in the data active means percent response mostly above about 71%, no sharp cut-off; inactive means mostly below about 38%;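 further: higher means compound restores mutant binding toward wildtype level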
MEKK3-MEK5 inh – confirmation of inhibitors of MEK5 binding to human MEKK3; shares compounds with MEKK3 PB1 HTS; bead flow cytometry, Alexa488-MEK5 binding to MEKK3; active compounds read low; hit rate 1.8% among 5,900; binding response (% of control), % at 10 µM; AID 1894;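 active means binding response below 72% of control, or above a set upper limit, though filed actives all read lower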;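 further: 100% = DMSO only wells and 0% = binding blocked by excess unlabeled MEK5; lower values mean stronger disruption of MEK5 binding to MEKK3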
Numbers without * were called inactive; ? = inconclusive; · = no result shown; [ ] = another dose, or the depositor's remark. Most compounds without a hit are left out; they make up all but 2.9% or so of the library.

SMILES	MEKK2 mut-MEK5	MEKK3 PB1 HTS	Apaf1 inhib	UBC13 polyUb	MEKK2wt PB1 HTS	MEKK2wt confirm	MEKK2mut-MEK5	MEKK3-MEK5 inh
NC(=O)CCn1c(C(=O)c2cccc([N+](=O)[O-])c2)c2ccccc2[n+]1[O-]	-3.0	103.0	-3.6	5.5	97.0	·	·	·
Cc1ccc(OCC(=O)NNC(=S)NC(=O)C2CCCCC2)c(C)c1	8.0	102.0	10.3	-4.2	107.0	·	·	·
CCCCOC(=O)c1ccc(NC(=O)C(=O)NCc2ccco2)cc1	0.0	136.0*	-7.9	-1.9	110.0	88.0	-13.0	91.0
Cc1ccc(S(=O)(=O)Nc2ccccc2F)cc1C(=O)NNC(=O)c1ccccc1O	·	·	11.5	-5.8	·	·	·	·
COC(=O)c1c(NC(=O)/C=C/c2ccco2)sc2c1CCC2	2.0	134.0*	8.1	-6.7	104.0	96.0	-4.0	100.0
Cc1ccccc1N(CC(=O)NCc1ccc2c(c1)OCO2)C(=O)CCC(=O)Nc1ccccn1	-11.0	76.0*[inhibitor]	-1.8	1.4	86.0	100.0	-6.0	101.0
CN(C)CCN(C(=O)c1cc(Cl)sc1Cl)c1nc2ccc(F)cc2s1	25.0	112.0	0.0	18.8	118.0	·	·	·
CCOC(=O)N1CCN(C(=O)CSCC(=O)Nc2nc(-c3ccc(-c4ccccc4)cc3)cs2)CC1	0.0	101.0	30.8	3.4	94.0	·	·	·
O=C(CSc1nnc(CNC(=O)c2c(F)cccc2Cl)o1)NCc1ccccc1	-1.0	100.0	-1.4	-1.4	96.0	·	·	·
CCN(CC)C(=S)Nc1ccc(OC(F)F)cc1	1.0	102.0	5.9	-16.7	102.0	·	·	·
COCCCNC(=S)NNC(=O)c1ccccc1Br	2.0	101.0	-6.5	-4.8	105.0	·	·	·
O=c1[nH]c2cc3c(cc2cc1CN(CCO)S(=O)(=O)c1ccccc1)OCCO3	23.0	130.0*	-4.2	4.9	111.0	102.0	5.0	101.0
CN(C)c1ccc(-c2sc(Nc3ccccc3)n[n+]2-c2ccc(F)cc2)cc1	14.0	101.0	14.2	-14.9	105.0	·	·	·
Cc1ccc(Nc2nnc(SCC(=O)c3ccc(Br)s3)s2)c(C)c1	2.0	72.0*[inhibitor]	17.2	-12.2	94.0	97.0	-8.0	99.0
CC1CC(C)CN(C(=O)CN2CCN(Cc3ccc(Cl)cc3)C2=O)C1 (centres undefined)	6.0	128.0*	16.8	-8.4	122.0	103.0	1.0	98.0
CC(=O)Nc1cccc(C(=O)Oc2cccc(C)c2)c1O	-29.0	9.0*[inhibitor]	4.6	5.7	16.0*[inhibitor]	110.0	1.0	105.0
COC(=O)c1[nH]c2cccc(OC)c2c1NC(=O)CCN1CCSCC1	4.0	105.0	-4.6	-1.2	102.0	·	·	·
COc1cc(CN2CCN(c3cc(C)ccc3C)CC2)cc([N+](=O)[O-])c1O	9.0	104.0	-13.1	-12.0	104.0	·	·	·
CC1(C)CC(=O)C(C#N)=C(NCCCO)C1	-3.0	89.0	-5.1	-1.6	90.0	·	·	·
O=[N+]([O-])c1ccc(Cl)c(S(=O)(=O)N2CCCCCC2)c1	-1.0	99.0	1.7	6.0	102.0	·	·	·
Cc1ccc(NS(=O)(=O)c2c(C)[nH]c(C)c2C(=O)N2CCCCC2)c(Br)c1	4.0	103.0	-2.1	?	105.0	·	·	·
C=C(C)COc1ccc(-c2[nH]ncc2Oc2ccccc2OCC)c(O)c1	0.0	106.0	24.7	20.9	107.0	·	·	·
O=C(COc1ccccc1-c1ccccc1)NN=C1CCCC1	-3.0	101.0	10.7	-10.5	95.0	·	·	·
CCCCCCOC(=O)C[N+](C)(C)CCOC1CC2CCC1(C)C2(C)C (centres undefined)	14.0	113.0	52.4*	54.5*	202.0*	146.0	23.0	106.0
Cc1nn(CC(=O)c2ccc(Br)s2)c(C)c1[N+](=O)[O-]	-11.0	46.0*[inhibitor]	-21.9	-2.9	50.0	86.0	-11.0	89.0
SMILES	MEKK2 mut-MEK5	MEKK3 PB1 HTS	Apaf1 inhib	UBC13 polyUb	MEKK2wt PB1 HTS	MEKK2wt confirm	MEKK2mut-MEK5	MEKK3-MEK5 inh
COCCCNC1=C(Cl)C(=O)c2ccccc2C1=O	-16.0	91.0	33.3	-280.1	89.0	·	·	·
CCOC(=O)C1CCN(C(=O)c2cc(S(=O)(=O)N3CCOCC3)c(Cl)cc2Cl)CC1	-4.0	82.0*[inhibitor]	0.8	3.4	92.0	107.0	3.0	104.0
Cc1cc2cc(CN(CCN(C)C)C(=S)NCc3ccco3)c(=O)[nH]c2cc1C	8.0	84.0	14.1	9.8	160.0*	118.0	8.0	103.0
O=C(CSc1nnc(-c2ccccc2F)o1)NC1CC1	·	·	4.3	-16.9	·	·	·	·
Cc1ccc(NC(=O)c2ccc(NCCCN3CCC(C)CC3)c([N+](=O)[O-])c2)cc1F	23.0	105.0	-0.7	-3.7	158.0*	153.0	34.0	107.0
COc1cccc(Nc2nc3ccccc3n3nnnc23)c1	-14.0	2.0*[inhibitor]	19.8	4.1	3.0*[inhibitor]	104.0	-1.0	100.0
O=c1c2sccc2nc(SCc2ccc([N+](=O)[O-])cc2)n1Cc1ccccn1	1.0	63.0*[inhibitor]	-6.4	19.2	96.0	100.0	-1.0	104.0
COc1cc(/C=N/NC(=O)CSc2nc3ccccc3n2C)cc(OC)c1OC	3.0	99.0	0.2	2.9	98.0	·	·	·
CC(=O)NCc1ccc(S(=O)(=O)N/N=C/c2ccc(Br)cc2)cc1	0.0	139.0*	-5.2	-0.2	111.0	98.0	-3.0	101.0
NNc1nc2ccc(Cl)cc2s1	0.0	132.0*	-0.1	-1.8	105.0	106.0	0.0	103.0
CN(Cc1ccc(F)cc1)C(=O)CCc1nnc(-c2ccccc2)o1	-1.0	99.0	7.5	-3.6	101.0	·	·	·
COc1ccc(-n2cc(CNC3CCN(C)CC3)c(-c3cccc(F)c3)n2)cc1	49.0	108.0	-2.1	14.3	169.0*	150.0	36.0	109.0
CCCCCCCCN1[C@@H](CC(=O)O)c2ccc(C(F)(F)F)cc2S1(=O)=O	2.0	103.0	6.9	-11.8	105.0	·	·	·
O=CN1CCN(C(C(=O)NC2CCCCC2)c2cc3c(cc2[N+](=O)[O-])OCO3)CC1 (centres undefined)	-16.0	67.0	14.4	-11.4	66.0	·	·	·
CSCCNC(=O)Nc1c(-c2c(Cl)cccc2Cl)noc1C	-26.0	67.0*[inhibitor]	-15.3	5.5	86.0	102.0	4.0	102.0
COC(=O)c1ccccc1NC(=O)CSc1nnc(-c2cccnc2)n1N	1.0	101.0	-1.6	4.0	99.0	·	·	·
